Reference: ChEMBL document CHEMBL2034829, “Truncated phosphonated C-1'-branched N,O-nucleosides: a new class of antiviral agents” (Bioorg Med Chem, 2012)
Activity calls are given as the source filed them. The rule behind the calls is not given here.

How the values were obtained:
[1] = Cytotoxicity against human MOLT3 cells by MTS assay; type: cell-based; conditions: MOLT-3 cells
Outline: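 MOLT-3 cells (1 × 10^4) seeded with or without compounds at 1000 to 1 µM. Metabolic activity read colorimetrically as MTS formazan formation. CC50 is the concentration giving 50% inhibition of metabolic activity.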

[2] = system: Human immunodeficiency virus 1; experiment: Antiviral activity against HIV1 infected in CEM cells after 72 hrs by GFP reporter gene assay; type: functional, organism-based; conditions: for IC50: Human immunodeficiency virus 1, CCRF-CEM; for Activity: CCRF-CEM
Outline: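 CEM T cells carrying an HIV-1 LTR-driven GFP plasmid; 5 × 10^5 cells infected 2 h in 100 µl with supernatant of chronically HIV-infected H9 cells (20 ng/mL p24 equivalent) with compounds at 1000, 100, 10, 1 µM; medium then added, 72 h culture; inhibition scored by GFP expression; IC50 = concentration inhibiting 50% infection; zidovudine internal positive control.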

[3] = system: Human T-cell leukemia virus type I; experiment: Antiviral activity against HTLV1 infected in PBMC assessed as decrease in viral core protein p19 production; type: functional, organism-based
Outline: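 PBMC co-cultivated with a chronically HTLV-1-infected cell line, with test compounds present; infection measured as production of viral core protein p19.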

[4] = Ratio of compound CC50 to AZT CC50 for human MOLT3 cells; type: cell-based; conditions: MOLT-3 cells
[5] = Selectivity index, ratio of CC50 for human MOLT3 cells to IC50 for HIV1; type: functional, MOLT-3
Outline: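 SI = CC50/IC50. CC50 from MTS formazan colorimetric assay: 1 × 10^4 MOLT-3 cells with or without compounds at 1000 to 1 µM, concentration reducing metabolic activity 50%. IC50 from CEM-GFP HIV-1 infection (2 h exposure with compounds at 1000–1 µM, 72 h culture, GFP read-out).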

[6] = system: Human immunodeficiency virus 1; experiment: Ratio of AZT IC50 to compound IC50 for HIV1; type: functional

Row | Compound | CC50 [1] [µM] | IC50 [2] [µM] | Activity [3] | selectivity ratio [4] | Ratio CC50/IC50 [5] | Ratio IC50 [6] | Activity [2]
1 | CCOC(=O)[C@@]1(n2cc(C)c(=O)[nH]c2=O)C[C@H](P(=O)(OCC)OCC)N(C)O1 (racemic) | > 1000 | > 1000 | inactive |  |  |  | 
2 | CCOC(=O)[C@@]1(n2cc(F)c(=O)[nH]c2=O)C[C@H](P(=O)(OCC)OCC)N(C)O1 (racemic) | > 1000 | 220 | inactive | 83 | 4.5 | 28 | 
3 | CCOC(=O)[C@@]1(n2ccc(=O)[nH]c2=O)C[C@H](P(=O)(OCC)OCC)N(C)O1 (racemic) | > 1000 | 132 | inactive | 83 | 7.57 | 28 | 
4 | CCOC(=O)[C@@]1(n2ccc(NC(C)=O)nc2=O)C[C@H](P(=O)(OCC)OCC)N(C)O1 (racemic) | > 1000 | > 1000 | inactive |  |  |  | 
5 | CCOC(=O)[C@@]1(n2ccc(N)nc2=O)C[C@H](P(=O)(OCC)OCC)N(C)O1 (racemic) | > 1000 | 180 | inactive |  | 7.02 |  | 
6 | CCOC(=O)[C@]1(n2cc(C)c(=O)[nH]c2=O)C[C@H](P(=O)(OCC)OCC)N(C)O1 (racemic) |  |  | inactive |  |  |  | inactive
7 | CCOC(=O)[C@]1(n2cc(F)c(=O)[nH]c2=O)C[C@H](P(=O)(OCC)OCC)N(C)O1 (racemic) |  |  | inactive |  |  |  | inactive
8 | CCOC(=O)[C@]1(n2ccc(NC(C)=O)nc2=O)C[C@H](P(=O)(OCC)OCC)N(C)O1 (racemic) |  |  | inactive |  |  |  | inactive
9 | CCOC(=O)[C@]1(n2ccc(=O)[nH]c2=O)C[C@H](P(=O)(OCC)OCC)N(C)O1 (relative stereo) |  |  | inactive |  |  |  | inactive
10 | Cc1cn([C@H]2C[C@H](N=[N+]=[N-])[C@@H](CO)O2)c(=O)[nH]c1=O [ZIDOVUDINE] | 12.1 | 7.7 |  |  | 1.57 |  | 
